From ChEMBL document CHEMBL2150975, “Discovery of a novel chemotype of tyrosine kinase inhibitors by fragment-based docking and molecular dynamics” (ACS Med Chem Lett, 2012)
Active and inactive are the calls of the source. The rule behind the calls is not given here.

Assays:
[1] = target: T1, Ephrin type-B receptor 4 (Homo sapiens) (UniProt P54760); experiment: Inhibition of EphB4 at 30 uM in presence of 30 uM ATP
T1 sequence (whole entry): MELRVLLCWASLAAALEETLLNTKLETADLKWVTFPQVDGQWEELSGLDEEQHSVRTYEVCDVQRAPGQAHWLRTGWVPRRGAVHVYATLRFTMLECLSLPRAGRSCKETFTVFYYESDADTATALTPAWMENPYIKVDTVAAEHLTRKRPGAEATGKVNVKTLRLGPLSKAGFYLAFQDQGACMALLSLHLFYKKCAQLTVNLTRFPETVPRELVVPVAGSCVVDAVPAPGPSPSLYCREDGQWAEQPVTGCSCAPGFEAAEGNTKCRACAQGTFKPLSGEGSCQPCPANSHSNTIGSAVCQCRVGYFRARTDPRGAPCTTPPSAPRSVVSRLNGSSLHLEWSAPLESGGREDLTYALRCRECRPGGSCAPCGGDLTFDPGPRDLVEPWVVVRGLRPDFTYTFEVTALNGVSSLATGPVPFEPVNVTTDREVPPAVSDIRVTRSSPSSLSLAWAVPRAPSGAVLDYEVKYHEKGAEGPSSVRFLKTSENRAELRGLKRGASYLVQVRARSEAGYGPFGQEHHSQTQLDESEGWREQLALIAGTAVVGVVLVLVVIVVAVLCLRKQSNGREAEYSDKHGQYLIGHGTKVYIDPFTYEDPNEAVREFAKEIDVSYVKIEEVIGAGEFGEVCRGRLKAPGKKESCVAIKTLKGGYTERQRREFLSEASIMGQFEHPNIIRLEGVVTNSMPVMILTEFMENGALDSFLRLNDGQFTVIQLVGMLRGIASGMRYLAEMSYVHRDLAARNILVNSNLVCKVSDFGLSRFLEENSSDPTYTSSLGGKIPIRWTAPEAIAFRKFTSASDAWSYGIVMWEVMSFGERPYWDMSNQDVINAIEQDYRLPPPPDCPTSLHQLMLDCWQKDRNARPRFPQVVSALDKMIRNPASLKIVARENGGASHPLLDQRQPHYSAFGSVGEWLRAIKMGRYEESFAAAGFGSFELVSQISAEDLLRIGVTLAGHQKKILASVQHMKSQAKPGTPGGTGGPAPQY
Summary of the method: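 EphB4 kinase, FRET enzymatic assay run in house with a commercial EphB4 assay kit. ATP at 30 μM, compound at 30 μM. Read-out is percent inhibition at that single concentration.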

[2] = target: T2, Ephrin type-B receptor 4 (Homo sapiens, UniProt P54760); experiment: Inhibition of EphB4 in presence of 1 uM radiolabeled ATP
T2 sequence (P54760 whole entry): T1 sequence (whole entry)
Summary of the method: (§1)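 Radiometric enzymatic assay run by a contract lab (Reaction Biology) on the recombinant catalytic domain of each kinase, with radiolabeled ATP at 1 μM. IC50 taken from a 10-dose response.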

[3] = target: T2, Ephrin type-B receptor 4; experiment: Inhibition of EphB4 by FRET assay in presence of 30 uM ATP
Summary of the method: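 In-house FRET enzymatic assay of EphB4 using a commercial EphB4 kit, ATP 30 μM. IC50 derived from concentration-response.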

[4] = target: Tyrosine-protein kinase Lck (Homo sapiens, UniProt P06239); experiment: Inhibition of recombinant Lck catalytic domain in presence of 1 uM radiolabeled ATP; summary of the method: as §1
[5] = target: Tyrosine-protein kinase ABL1 (Homo sapiens, UniProt P00519); experiment: Inhibition of recombinant Abl1 catalytic domain in presence of 1 uM radiolabeled ATP; summary of the method: as §1
[6] = target: T2, Ephrin type-B receptor 4; experiment: Inhibition of human full length EphB4 expressed in MEF cells assessed as inhibition of human ephrin B2/FC chimera-stimulated receptor autophosphorylation; format: cell-based
Summary of the method: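 Cellular EphB4 phosphorylation assay run by a contract lab (ProQinase) in murine embryonal fibroblasts (MEF) expressing exogenous full-length human EphB4. Cells were stimulated 2 h with human Ephrin-B2/Fc chimera to induce receptor tyrosine autophosphorylation. Read-out is inhibition of that autophosphorylation.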

[7] = target: Epidermal growth factor receptor (Homo sapiens, UniProt P00533); experiment: Inhibition of recombinant EGFR catalytic domain in presence of 1 uM radiolabeled ATP; summary of the method: as §1
[8] = target: Proto-oncogene tyrosine-protein kinase Src (Homo sapiens, UniProt P12931); experiment: Inhibition of recombinant Src catalytic domain in presence of 1 uM radiolabeled ATP; summary of the method: as §1
[9] = target: Insulin-like growth factor 1 receptor (Homo sapiens) (UniProt P08069); experiment: Inhibition of recombinant IGF1R catalytic domain in presence of 1 uM radiolabeled ATP; summary of the method: as §1
Chain of Insulin-like growth factor 1 receptor (Homo sapiens) (P08069 31-736 limits assumed): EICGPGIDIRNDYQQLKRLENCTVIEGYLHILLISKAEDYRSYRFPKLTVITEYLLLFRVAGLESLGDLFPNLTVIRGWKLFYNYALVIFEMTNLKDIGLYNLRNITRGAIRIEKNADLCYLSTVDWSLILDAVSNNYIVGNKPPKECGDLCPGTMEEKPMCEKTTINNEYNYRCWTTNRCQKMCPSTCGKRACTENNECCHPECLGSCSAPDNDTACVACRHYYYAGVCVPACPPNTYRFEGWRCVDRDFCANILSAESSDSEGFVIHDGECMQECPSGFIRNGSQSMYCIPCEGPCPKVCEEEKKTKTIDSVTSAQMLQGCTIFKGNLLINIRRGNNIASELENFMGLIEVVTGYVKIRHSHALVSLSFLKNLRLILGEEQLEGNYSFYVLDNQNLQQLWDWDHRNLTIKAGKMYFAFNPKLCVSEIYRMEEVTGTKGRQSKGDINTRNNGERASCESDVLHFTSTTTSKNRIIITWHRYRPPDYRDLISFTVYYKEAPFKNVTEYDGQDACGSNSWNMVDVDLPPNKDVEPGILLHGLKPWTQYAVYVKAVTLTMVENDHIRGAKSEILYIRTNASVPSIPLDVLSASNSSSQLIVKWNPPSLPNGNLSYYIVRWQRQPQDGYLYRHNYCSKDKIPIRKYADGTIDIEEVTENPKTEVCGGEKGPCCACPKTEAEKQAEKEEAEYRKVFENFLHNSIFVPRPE
Chain of Insulin-like growth factor 1 receptor (Homo sapiens) (P08069 741-1367 limits assumed): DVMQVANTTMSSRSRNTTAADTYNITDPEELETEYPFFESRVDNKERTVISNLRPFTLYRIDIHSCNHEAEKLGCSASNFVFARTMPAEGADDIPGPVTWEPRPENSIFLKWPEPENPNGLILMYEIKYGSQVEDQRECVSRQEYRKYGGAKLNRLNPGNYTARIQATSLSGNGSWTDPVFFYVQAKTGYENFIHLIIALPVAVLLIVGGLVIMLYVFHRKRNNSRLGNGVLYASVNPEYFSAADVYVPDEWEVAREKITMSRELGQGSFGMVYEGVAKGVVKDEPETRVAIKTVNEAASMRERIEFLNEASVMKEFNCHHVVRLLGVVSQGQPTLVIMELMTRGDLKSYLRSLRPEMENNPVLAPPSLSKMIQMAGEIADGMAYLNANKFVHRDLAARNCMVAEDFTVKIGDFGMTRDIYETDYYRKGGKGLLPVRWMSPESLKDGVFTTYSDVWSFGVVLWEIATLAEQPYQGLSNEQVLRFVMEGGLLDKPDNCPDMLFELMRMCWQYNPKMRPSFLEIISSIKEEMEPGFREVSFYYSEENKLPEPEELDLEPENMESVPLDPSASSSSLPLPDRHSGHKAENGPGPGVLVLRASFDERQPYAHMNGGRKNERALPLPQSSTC

Chain of Proto-oncogene tyrosine-protein kinase Src (P12931 2-536 limits assumed): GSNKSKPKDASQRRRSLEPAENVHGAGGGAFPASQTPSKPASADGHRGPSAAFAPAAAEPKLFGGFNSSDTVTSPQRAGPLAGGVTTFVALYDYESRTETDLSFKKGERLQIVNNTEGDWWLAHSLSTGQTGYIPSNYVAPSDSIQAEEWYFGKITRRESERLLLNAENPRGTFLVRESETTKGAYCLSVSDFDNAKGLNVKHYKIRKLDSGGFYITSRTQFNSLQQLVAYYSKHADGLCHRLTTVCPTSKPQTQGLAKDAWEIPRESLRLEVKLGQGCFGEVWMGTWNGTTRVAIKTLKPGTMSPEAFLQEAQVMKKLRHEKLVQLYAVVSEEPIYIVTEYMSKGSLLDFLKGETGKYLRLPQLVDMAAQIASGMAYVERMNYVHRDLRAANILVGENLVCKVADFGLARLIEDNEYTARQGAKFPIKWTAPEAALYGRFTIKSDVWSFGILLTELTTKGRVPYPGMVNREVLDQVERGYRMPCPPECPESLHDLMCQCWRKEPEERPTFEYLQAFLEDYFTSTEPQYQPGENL
Chain of Tyrosine-protein kinase ABL1 (P00519 whole entry, the tested form may be a part): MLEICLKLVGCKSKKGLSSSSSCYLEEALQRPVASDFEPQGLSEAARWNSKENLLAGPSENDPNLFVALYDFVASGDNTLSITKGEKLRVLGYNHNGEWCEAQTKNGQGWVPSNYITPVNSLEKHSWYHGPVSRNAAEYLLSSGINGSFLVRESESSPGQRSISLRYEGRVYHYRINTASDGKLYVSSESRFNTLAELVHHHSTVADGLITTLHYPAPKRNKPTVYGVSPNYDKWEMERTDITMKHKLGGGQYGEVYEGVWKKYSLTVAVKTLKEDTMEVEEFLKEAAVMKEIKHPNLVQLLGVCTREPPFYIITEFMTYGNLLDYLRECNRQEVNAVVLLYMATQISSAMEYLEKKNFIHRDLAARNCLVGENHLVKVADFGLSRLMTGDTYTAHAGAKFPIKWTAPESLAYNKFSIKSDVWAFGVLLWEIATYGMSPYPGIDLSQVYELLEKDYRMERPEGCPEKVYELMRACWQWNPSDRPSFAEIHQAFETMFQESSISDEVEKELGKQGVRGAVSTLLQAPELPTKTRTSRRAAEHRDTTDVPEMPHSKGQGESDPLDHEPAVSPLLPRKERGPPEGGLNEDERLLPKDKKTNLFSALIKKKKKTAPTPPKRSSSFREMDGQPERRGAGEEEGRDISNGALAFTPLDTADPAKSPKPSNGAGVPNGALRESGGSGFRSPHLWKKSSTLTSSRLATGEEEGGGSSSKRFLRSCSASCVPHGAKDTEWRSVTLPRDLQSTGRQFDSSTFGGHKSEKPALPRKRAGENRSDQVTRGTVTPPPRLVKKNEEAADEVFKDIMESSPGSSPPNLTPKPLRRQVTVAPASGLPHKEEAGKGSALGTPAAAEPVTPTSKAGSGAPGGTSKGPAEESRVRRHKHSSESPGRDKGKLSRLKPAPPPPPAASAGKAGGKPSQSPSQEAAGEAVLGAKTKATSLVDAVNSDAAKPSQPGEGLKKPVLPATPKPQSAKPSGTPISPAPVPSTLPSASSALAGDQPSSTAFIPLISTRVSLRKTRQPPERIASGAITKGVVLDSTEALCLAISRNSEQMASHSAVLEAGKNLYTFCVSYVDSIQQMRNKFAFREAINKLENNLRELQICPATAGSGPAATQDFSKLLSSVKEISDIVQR
Chain of Tyrosine-protein kinase Lck (P06239 whole entry, the tested form may be a part): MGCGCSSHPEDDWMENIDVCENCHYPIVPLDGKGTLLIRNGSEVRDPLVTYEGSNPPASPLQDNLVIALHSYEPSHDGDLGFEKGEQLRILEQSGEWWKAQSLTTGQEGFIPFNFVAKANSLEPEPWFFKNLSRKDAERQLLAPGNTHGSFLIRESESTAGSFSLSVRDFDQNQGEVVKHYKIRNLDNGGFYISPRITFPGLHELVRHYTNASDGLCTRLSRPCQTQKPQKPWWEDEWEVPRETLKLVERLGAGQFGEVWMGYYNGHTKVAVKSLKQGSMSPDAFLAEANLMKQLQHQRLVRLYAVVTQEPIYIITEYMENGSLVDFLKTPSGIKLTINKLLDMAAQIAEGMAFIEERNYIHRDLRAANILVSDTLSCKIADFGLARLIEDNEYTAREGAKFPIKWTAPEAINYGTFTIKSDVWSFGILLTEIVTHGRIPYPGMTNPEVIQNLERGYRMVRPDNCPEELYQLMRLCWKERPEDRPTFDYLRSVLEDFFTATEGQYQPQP
Chain of Epidermal growth factor receptor (P00533 whole entry, the tested form may be a part): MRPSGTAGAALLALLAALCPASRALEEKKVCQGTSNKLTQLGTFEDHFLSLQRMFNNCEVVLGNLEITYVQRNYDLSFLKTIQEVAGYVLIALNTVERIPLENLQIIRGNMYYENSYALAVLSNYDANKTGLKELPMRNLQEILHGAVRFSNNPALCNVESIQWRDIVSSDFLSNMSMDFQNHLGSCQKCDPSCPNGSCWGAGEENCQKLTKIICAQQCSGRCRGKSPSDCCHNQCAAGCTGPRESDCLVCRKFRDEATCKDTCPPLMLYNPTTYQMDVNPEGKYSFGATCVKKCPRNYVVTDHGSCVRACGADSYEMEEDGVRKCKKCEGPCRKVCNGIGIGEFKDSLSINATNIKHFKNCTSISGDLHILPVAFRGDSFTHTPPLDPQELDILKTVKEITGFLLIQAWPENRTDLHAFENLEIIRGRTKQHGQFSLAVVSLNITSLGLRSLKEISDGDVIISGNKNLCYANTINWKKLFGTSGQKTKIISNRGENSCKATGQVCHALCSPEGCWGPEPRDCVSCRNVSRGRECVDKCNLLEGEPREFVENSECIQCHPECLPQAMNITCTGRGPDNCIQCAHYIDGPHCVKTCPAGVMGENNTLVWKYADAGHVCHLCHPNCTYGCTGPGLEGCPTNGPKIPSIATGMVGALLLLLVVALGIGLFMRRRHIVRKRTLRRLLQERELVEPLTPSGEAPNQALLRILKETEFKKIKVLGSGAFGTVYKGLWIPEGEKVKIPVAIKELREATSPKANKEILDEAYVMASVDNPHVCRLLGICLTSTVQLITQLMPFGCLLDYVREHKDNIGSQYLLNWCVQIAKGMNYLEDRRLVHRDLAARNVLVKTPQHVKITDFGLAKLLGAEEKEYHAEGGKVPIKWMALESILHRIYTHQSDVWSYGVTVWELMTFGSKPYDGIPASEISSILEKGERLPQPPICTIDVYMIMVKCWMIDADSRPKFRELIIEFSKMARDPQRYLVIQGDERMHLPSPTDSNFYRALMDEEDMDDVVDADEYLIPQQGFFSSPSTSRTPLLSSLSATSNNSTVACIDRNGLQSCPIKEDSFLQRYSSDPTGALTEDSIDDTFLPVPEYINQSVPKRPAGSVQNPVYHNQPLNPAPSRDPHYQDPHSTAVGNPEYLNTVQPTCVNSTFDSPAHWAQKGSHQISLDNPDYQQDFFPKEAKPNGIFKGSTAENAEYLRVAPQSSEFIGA

SMILES	inhibition [1]	IC50 [2]	also measured
Cc1ccc(O)cc1-n1c(=O)c2c(c3c(N)ncnc31)CCCC2		160 nM	IC50 [4]: 1380 nM; IC50 [5]: 864 nM; IC50 [6]: 930 nM; IC50 [7]: 1620 nM; IC50 [8]: 338 nM; IC50 [3]: 300 nM; inhibition [9]: inactive
COc1cccc(-n2c(=O)c3c(c4c(N)ncnc42)CC(C)(C)OC3)c1	38%	14300 nM	
COc1ccccc1-n1c(=O)c2c(c3c(N)ncnc31)CC(C)(C)OC2	0%		

Further lines, with some results ahead:

inhibition [1]	IC50 [2]	SMILES	also measured
75%	5200 nM	COc1cccc(-n2c(=O)c3c(c4c(N)ncnc42)CCCC3)c1	IC50 [3]: 9400 nM
48%	8400 nM	Cc1ccccc1-n1c(=O)c2c(c3c(N)ncnc31)CCCC2	
5%		COc1ccccc1-n1c(=O)c2c(c3c(N)ncnc31)CCCC2	
37%		COc1ccc(-n2c(=O)c3c(c4c(N)ncnc42)CCCC3)cc1	
